Measurements published in ChEMBL document CHEMBL2202955, “Identification of Potent, Selective, Cell-Active Inhibitors of the Histone Lysine Methyltransferase EZH2” (ACS Med Chem Lett, 2012).

Legend:
[1] = target: Histone-lysine N-methyltransferase EZH2 (Homo sapiens, UniProt Q15910); test: Inhibition of EZH2-mediated nuclear H3K27 methylation in human HCC1806 cells after 72 hrs by immunofluorescence analysis; type: cell-based
Summary of the method: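 HCC1806 breast cancer cells were exposed to compound for 72 h. Nuclear H3K27me3 was quantified by an immunofluorescence imaging assay and normalized to total H3. Values are the mean of at least three independent replicates.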

[2] = target: EZH2/SUZ12/EED/RBBP7/RBBP4; test: Inhibition of PRC2 complex of FLAG-EZH2, EED, SUZ12, AEBP2 and RbAp48 using histone H3 peptide (21 to 44) as substrate and [3H]SAM after 30 mins; type: protein-complex assay; details: read-out: Ki(app)

Sequence of Histone-lysine N-methyltransferase EZH2 (Q15910 whole entry): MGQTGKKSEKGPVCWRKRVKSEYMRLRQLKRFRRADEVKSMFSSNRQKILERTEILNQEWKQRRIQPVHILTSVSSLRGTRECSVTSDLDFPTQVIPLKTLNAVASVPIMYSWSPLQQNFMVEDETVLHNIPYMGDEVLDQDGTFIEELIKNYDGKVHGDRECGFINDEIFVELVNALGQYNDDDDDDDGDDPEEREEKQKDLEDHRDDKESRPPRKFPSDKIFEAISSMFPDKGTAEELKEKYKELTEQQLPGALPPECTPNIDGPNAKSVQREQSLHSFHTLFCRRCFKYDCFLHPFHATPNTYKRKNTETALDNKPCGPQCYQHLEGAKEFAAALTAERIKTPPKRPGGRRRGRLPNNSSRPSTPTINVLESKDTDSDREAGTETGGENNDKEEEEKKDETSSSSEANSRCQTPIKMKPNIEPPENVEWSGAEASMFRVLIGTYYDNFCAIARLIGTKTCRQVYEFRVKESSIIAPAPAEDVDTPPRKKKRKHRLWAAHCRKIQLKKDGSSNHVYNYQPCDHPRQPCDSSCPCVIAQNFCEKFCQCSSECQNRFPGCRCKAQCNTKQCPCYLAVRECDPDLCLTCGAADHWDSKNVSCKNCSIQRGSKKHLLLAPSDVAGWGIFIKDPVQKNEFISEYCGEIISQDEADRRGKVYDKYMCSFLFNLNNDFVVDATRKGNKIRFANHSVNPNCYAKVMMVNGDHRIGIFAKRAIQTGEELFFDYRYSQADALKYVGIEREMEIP

IC50 [1] [nM] | Ki [2] [nM] | Structure (SMILES)
2000 | 14 | Cc1cc(C)c(CNC(=O)c2cc(-c3ccnc(N4CCN(C)CC4)c3)cc3c2cnn3C(C)C)c(=O)[nH]1
2510 | 74 | Cc1cc(C)c(CNC(=O)c2cc(C3CC3)cc3c2cnn3C(C)C)c(=O)[nH]1
